Experimental data as given in PubChem BioAssay AID493236 (Broad Institute, 2011).
Records with an inconclusive call do not appear. Unmarked numbers belong to inactive results. The source made the active and inactive calls.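 The calls were made as follows: active = luminescence cut by more than half of the full-inhibition control window in a dose series; inconclusive = no clear call, values can overlap the other calls; inactive = signal rising instead of falling, or the rest.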

What follows are compounds tested on proteasome chymotrypsin-like activity (human) (assay: inhibition of cellular proteasome chymotrypsin-like cleavage – cell-based, U2OS, luminescence, dry powder, set 4, counter-screen for HIF pathway activator project, dose response (AID 493236)). Conditions: U2OS cells, Proteasome-Glo chymotrypsin luminescence; series mostly up to 38 µM; activity change, negative = inhibition: at the top concentration.
In short: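 System: U2OS cells. Input: 2,500 U2OS cells per well. Compound dosing: 8-point threefold dilution series, source stock top 16.5 mM. Timing: 24 h plating, 4 h compound, 2 h reagent. Technique: Proteasome-Glo luminescence. Evaluation: percent activity relative to MG132 and DMSO. Controls: MG132 (1 µM) and DMSO. Repeats: each compound tested in duplicate.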

SMILES | activity change, negative = inhibition [%] | outcome
O=C(NCCCCO)c1cc(-c2ccccc2)on1 | -7.19 | 
O=C(NCCN1CCOCC1)c1cc(-c2ccccc2)on1 | -6.96 | 
Oc1ccc(CN2CCc3ccccc3C2)c2cccnc12 |  | inactive
COc1ccccc1N1CCN(Cc2ccc(O)c3ncccc23)CC1 | -1.65 | 
Cc1ccccc1CNc1nc(-c2ccccn2)nnc1-c1ccccc1 | 2.35 | 
c1ccc(-c2cccc(CNc3nc(-c4ccccn4)nnc3-c3ccccc3)c2)cc1 | 10.3 | 
Cc1ccc(CNC(=O)c2cc(-c3ccccc3)on2)cc1 | 2.56 | 
Clc1cccc(CNc2nc(-c3ccccn3)nnc2-c2ccccc2)c1 | -1.26 | 
Cc1cccc(CNc2nc(-c3ccccn3)nnc2-c2ccccc2)c1 | -2.56 | 
CC(C)(C)CCNc1nc(-c2ccccn2)nnc1-c1ccccc1 | -2.25 | 
Cc1cccc(CNC(=O)c2cc(-c3ccccc3)on2)c1 | 4.7 | 
Cc1ccc(CNc2nc(-c3ccccn3)nnc2-c2ccccc2)cc1C | -3.29 | 
c1ccc(-c2nnc(-c3ccccn3)nc2N2CCC(c3ccccc3)C2)cc1 (stereo not given) | 1.51 | 
O=C(NCCCO)c1cc(-c2ccccc2)on1 | 0.054 | 
c1ccc(-c2nnc(-c3ccccn3)nc2NCCN2CCOCC2)cc1 | -6.63 | 
Cc1cccc(Nc2nc(-c3ccccn3)nnc2-c2ccccc2)n1 | 6.59 | 
c1ccc(-c2ccc(CNc3nc(-c4ccccn4)nnc3-c3ccccc3)cc2)cc1 | -2.18 | 
Cc1ccc(Nc2nc(-c3ccccn3)nnc2-c2ccccc2)cn1 | -0.351 | 
O=C(NCCCN1CCOCC1)c1cc(-c2ccccc2)on1 | -1.67 | 
c1ccc(-c2nnc(-c3ccccn3)nc2N2CCC(C3CCCCC3)C2)cc1 (stereo not given) | -2.79 | 
